# Published values pooled from the literature.
# pIC50: −log10 of the molar value.
# UGT1A6: UDP-glucuronosyltransferase 1A6 (UGT1A6, Homo sapiens, UniProt P19224)
Structure (SMILES),target or system,assay,test system,setting,endpoint,result
Cc1ccn2c(C(=O)N3CCN(Cc4cn(-c5ccc([N+](=O)[O-])cc5)nn4)CC3)c(C)nc2c1,HeLa,"cell growth or viability, resazurin",,,CC50,> 100 µM
Fc1ccc(-c2csc(NN=Cc3cccc(C(F)(F)F)c3)n2)cc1,,haemolysis,human,"50 µM, 30 min, pH 7.4",haemolysis,30.7%
COc1cccc(-n2cc(CN3CCN(C(=O)c4c(C)nc5ccc(Cl)cn45)CC3)nn2)c1,HeLa,"cell growth or viability, resazurin",,,CC50,> 100 µM
CCOc1ccccc1C=NNc1nc(-c2ccc(F)cc2)cs1,,haemolysis,human,"50 µM, 30 min, pH 7.4",haemolysis,16.8%
CCCc1cn(CCN2CCN(C(=O)c3c(C)nc4ccc(Cl)cn34)CC2)nn1,HeLa,"cell growth or viability, resazurin",,,CC50,> 100 µM
CCOP(=O)(OCC)[C@@H]1C[C@H](n2cc(Cn3ccc(=O)[nH]c3=O)nn2)ON1C (racemic),HeLa,cell growth or viability,,72 h,CC50,> 250 µM
C[C@H](O)c1cc(C(=O)N[C@@H](C)Cn2ccc(-c3ccc(C#N)c(Cl)c3)n2)n[nH]1,UGT1A6,"enzyme activity, inhibitor","human, liver microsomes",,pIC50,< 4.00
Fc1ccc(-c2csc(NN=Cc3ccc(C(F)(F)F)cc3)n2)cc1,,haemolysis,human,"50 µM, 30 min, pH 7.4",haemolysis,25.7%
CCc1ccc(-n2cc(CN3CCN(C(=O)c4c(C)nc5ccc(Cl)cn45)CC3)nn2)cc1,HeLa,"cell growth or viability, resazurin",,,CC50,58.1 µM
Fc1ccc(-c2csc(NN=Cc3cccs3)n2)cc1,,haemolysis,human,"100 µM, 30 min, pH 7.4",haemolysis,61.4%
Cc1nc2ccc(Cl)cn2c1C(=O)N1CCN(Cc2cn(-c3ccc([N+](=O)[O-])cc3)nn2)CC1,HeLa,"cell growth or viability, resazurin",,,CC50,> 100 µM
CCOP(=O)(OCC)[C@@H]1C[C@H](n2cc(Cn3cnc4c(N)ncnc43)nn2)ON1C (relative stereo),HEL,cell growth or viability,,72 h,CC50,> 100 µM
CCN(CC)CCCC(C)Nc1ccnc2cc(Cl)ccc12 (centres unmarked),,haemolysis,human,"10 mM, 45 min",haemolysis,15.4%
OC(Cn1cncn1)(Cn1cncn1)c1ccc(F)cc1F,,haemolysis,human,"1 µg/mL, 1 h",haemolysis,3.39%
Oc1ccc(Cl)cc1C=NNc1nc(-c2ccc(F)cc2)cs1,,haemolysis,human,"100 µM, 30 min, pH 7.4",haemolysis,52.5%
CN(CCC(=O)O)C(=O)c1ccc2c(c1)CC[C@@H]1[C@@H]2CC[C@]2(C)C(c3cncc(F)c3)=CC[C@@H]12,UGT1A6,"enzyme activity, inhibitor",,,pIC50,< 4.52
Cc1ccn2c(C(=O)N3CCN(CCn4cc(C5CC5)nn4)CC3)c(C)nc2c1,HeLa,"cell growth or viability, resazurin",,,CC50,> 100 µM
CC(=NNc1nc(-c2ccc(F)cc2)cs1)c1cccc(Br)c1,,haemolysis,human,"10 µM, 30 min, pH 7.4",haemolysis,0%
Cc1ccn2c(C(=O)N3CCN(CCn4cc(-c5ccc(C(C)(C)C)cc5)nn4)CC3)c(C)nc2c1,HeLa,"cell growth or viability, resazurin",,,CC50,> 100 µM
Oc1c(Br)cc(Cl)c2cccnc12,,,"Sprague-Dawley rat, plasma","oral, 20 mg/kg",CL/F,85 mL/min/kg
C[C@@H]1[C@H](O)[C@@H](C)/C=C/C=C/C=C/C=C/C=C/C=C/C=C/[C@H](O[C@@H]2O[C@H](C)[C@@H](O)[C@H](N)[C@@H]2O)C[C@@H]2O[C@](O)(C[C@@H](O)C[C@@H](O)[C@H](O)CC[C@@H](O)C[C@@H](O)CC(=O)O[C@H]1C)C[C@H](O)[C@H]2C(=O)O,,haemolysis,human,"4 µg/mL, 1 h",haemolysis,93.2%
CC(CCc1ccccc1)=NNc1nc(-c2ccc(F)cc2)cs1,,haemolysis,human,"50 µM, 30 min, pH 7.4",haemolysis,8.38%
Cc1ccn2c(C(=O)N3CCN(Cc4cn(-c5cccc([N+](=O)[O-])c5)nn4)CC3)c(C)nc2c1,HeLa,"cell growth or viability, resazurin",,,CC50,> 100 µM
CCOP(=O)(OCC)[C@@H]1C[C@H](n2cc(-c3ccccc3)nn2)ON1C,HeLa,cell growth or viability,,72 h,CC50,> 250 µM
COc1ccc(S(=O)(=O)Nc2cc(OC)c(NC(=O)CCCl)cc2OC)cc1,HeLa,"cell growth or viability, XTT",,72 h,pIC50,4.80
CCOP(=O)(OCC)[C@@H]1C[C@H](n2cc(Cn3ccc(NC(C)=O)nc3=O)nn2)ON1C (racemic),HEL,cell growth or viability,,72 h,CC50,> 100 µM
Fc1ccc(-c2csc(NN=Cc3ccccc3C(F)(F)F)n2)cc1,,haemolysis,human,"10 µM, 30 min, pH 7.4",haemolysis,4.43%
CCOP(=O)(OCC)[C@@H]1C[C@@H](n2cc(Cn3cc(C)c(=O)[nH]c3=O)nn2)ON1C (racemic),HEL,cell growth or viability,,72 h,CC50,> 100 µM
CCc1cc(/C(C)=N/OCc2ccc(C3CCCCC3)c(C(F)(F)F)c2)ccc1CN1CC(C(=O)O)C1,"Cytochrome P450 2B6 (CYP2B6, Homo sapiens, UniProt P20813)","enzyme activity, inhibitor","human, liver microsomes","100 µM, 20 min",inhibition,21%
